The values below come from publication PMC7359938 (Clinical and Translational Science, 2020).

A short description of data set [1]: Safety and tolerability evaluation. Format: in vivo, human. In outline:
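Fasted healthy men and women (21) received a single oral 25 mg dose with 250 mL water in a double-blind two-period crossover (5-day inpatient stays, ≥7-day washout). Safety covered everyone given at least one dose. Twelve-lead ECG was taken predose and at 1, 2 and 24 h. Hematology, serum chemistry and urinalysis were done at admission and at ~24 and 72 h after ≥10 h fasting. Results were summarized by treatment.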

For data set [2] the following is noted: pivotal randomized controlled study; cited from earlier work.
Data set [3] deals with VMAT2. To be noted: in vitro, rats; ref Teva Pharmaceuticals, data on file; cited from earlier work.
For data set [4] the following is noted: cited from earlier work.
[5] abbreviates: Study AUS‐SD‐809‐CTP‐06, single 25 mg dose.

Consider `COc1cc2c(cc1OC)[C@H]1CC(=O)[C@H](CC(C)C)CN1CC2` (racemic) [Tetrabenazine, cis‐rac –1,3,4,6,7,11b‐hexahydro‐9,10‐dimethoxy‐3‐(2‐methylpropyl)2H‐benzo[a]quinolizin‐2‐one], for which the “Reported events of dizziness” value in data set [1] (Study AUS‐SD‐809‐CTP‐06) is recorded as “three”. Also, in data set [1] (setting [5]), the “Number of subjects with at least one treatment‐emergent adverse event (TEAE)” value turned out to be 9, the “Percentage of subjects with at least one treatment‐emergent adverse event (TEAE)” value is listed as 45%, the Subjects with headache worked out at 15% and the Subjects with nausea is given as 15%. In data set [1] (setting [5]), this compound showed a Subjects with somnolence of 10%. Also, the “Tolerability of single doses” value in data set [1] (both studies, incl. 14C‐labeled analogues) was “well‐tolerated”. Moreover, the “Serious or severe TEAEs” value in data set [1] (either study) is “no serious or severe TEAEs”. The “Clinical laboratory assessments, vital signs parameters, ECG measurements, physical examinations” value in data set [1] (following either treatment) is recorded as “no clinically significant findings”. The “Patients requiring dose reduction for intolerability” value in data set [2] is 44%. Also, the “Effect of deuteration on binding to VMAT2” value in data set [3] is “did not change the binding”. For the same compound, in data set [4], the BDDCS classification entry is “Class II”.
